Series [1] in a line: Solubility of the compound in 25% DMSO. It is filed as physicochemical.
Series [2] has as its target T1, Fe(3+)-Zn(2+) purple acid phosphatase (Phaseolus vulgaris) (UniProt P80366).
T1 sequence (whole entry): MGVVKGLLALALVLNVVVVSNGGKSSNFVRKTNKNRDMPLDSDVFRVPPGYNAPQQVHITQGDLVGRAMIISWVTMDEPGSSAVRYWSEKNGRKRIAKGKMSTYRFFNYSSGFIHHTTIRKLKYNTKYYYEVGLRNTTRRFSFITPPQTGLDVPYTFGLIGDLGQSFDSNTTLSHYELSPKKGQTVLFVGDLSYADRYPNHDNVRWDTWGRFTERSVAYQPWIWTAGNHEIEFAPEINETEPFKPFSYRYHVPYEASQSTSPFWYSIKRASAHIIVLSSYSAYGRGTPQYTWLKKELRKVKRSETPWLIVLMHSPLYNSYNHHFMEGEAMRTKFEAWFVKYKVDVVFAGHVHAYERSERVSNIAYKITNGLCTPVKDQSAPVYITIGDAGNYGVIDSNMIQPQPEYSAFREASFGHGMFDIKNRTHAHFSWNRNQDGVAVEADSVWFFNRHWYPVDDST
In words: Competitive inhibition of red kidney bean PAP using varying levels of pNPP as substrate measured at pH 6.2 by UV-vis spectrophotometric analysis. The procedure, abridged:
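Red kidney bean PAP (rkbPAP), purified, at 8.4 nM. p-NPP 1–15 mM in 0.1 M MES pH 6.2 with 25% DMSO, 25 °C. p-Nitrophenol formation followed at 405 nm (Δε 1834.4 mol−1 L cm−1). Inhibitor concentration varied; competitive constant Kic from non-linear regression using a general inhibition equation.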

The next series is filed under the species Sus scrofa. The series can be described thus: Competitive inhibition of pig PAP using varying levels of pNPP as substrate measured at pH 4.9 by UV-vis spectrophotometric analysis. In outline:
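Purified pig PAP, first reduced to the FeIII-FeII form (0.77 mM β-mercaptoethanol, 10 min, 37 °C), at 8.4 nM. p-NPP 1–15 mM in 0.1 M acetate pH 4.9 with 25% DMSO, 25 °C. p-Nitrophenol formation read at 405 nm (Δε 342.9 mol−1 L cm−1). Inhibitor concentration varied; Kic fitted by non-linear regression to a general inhibition equation.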

The nature of series [3]: Inhibition of human PAP assessed as dephosphorylation of 4-methylumbelliferyl phosphate to 4-methylumbelliferone using 4-methylumbelliferyl phosphate as substrate measured for 15 mins by micro-fluorescence detector method.

The structures appear in SMILES notation.

Consider `CCCCCCCCCCCCCCCCCCCCOC(c1cccc2ccccc12)P(=O)(O)O` (racemic), for which, in series [1], the solubility result was “Soluble”. The figures for the Kic (in series [2]; in the series listed under Sus scrofa) were 0.8 µM and 4.4 µM, respectively.

Take `CCCCCCCCCCCCCCCCCCCCCCOC(c1cccc2ccccc12)P(=O)(O)O` (racemic): in series [1], the solubility result is reported as “Soluble”. Moreover, the figures for the Kic (in series [2]; in the series listed under Sus scrofa) were 14 µM and 62 µM, respectively.

With `CCCCCCCCCCCCCCCCOC(c1cccc2ccccc12)P(=O)(O)O` (racemic), the solubility entry in series [1] is given as “Soluble”. In addition, the results for the Kic (in series [2]; in the series filed under Sus scrofa) were 0.4 µM and 0.6 µM, respectively.

On to `CCCCCCCCCCCCCCCCCCOC(c1cccc2ccccc12)P(=O)(O)O` (racemic), for which, in series [1], the solubility result is on record as “Soluble”. In addition, the values for the Kic (in series [2]; in the series filed under Sus scrofa) were 0.5 µM and 0.2 µM, respectively.

Broadly, the IC50 is the concentration needed to halve the response being measured. On to `O=C(c1ccccc1)C(C(=O)c1ccccc1)(c1cccc2ccccc12)P(=O)(O)O`, for which, in series [3], the IC50 is 1400 nM.

On to `CCCCCCCCCCCCCCOC(c1cccc2ccccc12)P(=O)(O)O` (racemic), for which, in series [1], the solubility result was “Soluble”. The Kic in series [2] amounted to 0.2 µM; in the series listed under Sus scrofa it was 1.1 µM.

On to `CCCCCCCCCCCCOC(c1cccc2ccccc12)P(=O)(O)O` (racemic), for which the solubility result in series [1] was “Soluble”. The Kic in series [2] stood at 4.5 µM; in the series filed under Sus scrofa, 0.7 µM.

These data come from ChEMBL document CHEMBL4359899, “Synthesis, evaluation and structural investigations of potent purple acid phosphatase inhibitors as drug leads for osteoporosis” (Eur J Med Chem, 2019).
